Results: ChEMBL document CHEMBL1158577, “Role of hydrophobic substituents on the terminal nitrogen of histamine in receptor binding and agonist activity: development of an orally active histamine type 3 receptor agonist and evaluation of its antistress activity in mice” (J Med Chem, 2010)

Columns and labels:
[1] = target: T1, Muscarinic acetylcholine receptor M1 (Homo sapiens, UniProt P11229); assay: Inhibition of muscarinic M1 receptor
T1 sequence (P11229 whole entry): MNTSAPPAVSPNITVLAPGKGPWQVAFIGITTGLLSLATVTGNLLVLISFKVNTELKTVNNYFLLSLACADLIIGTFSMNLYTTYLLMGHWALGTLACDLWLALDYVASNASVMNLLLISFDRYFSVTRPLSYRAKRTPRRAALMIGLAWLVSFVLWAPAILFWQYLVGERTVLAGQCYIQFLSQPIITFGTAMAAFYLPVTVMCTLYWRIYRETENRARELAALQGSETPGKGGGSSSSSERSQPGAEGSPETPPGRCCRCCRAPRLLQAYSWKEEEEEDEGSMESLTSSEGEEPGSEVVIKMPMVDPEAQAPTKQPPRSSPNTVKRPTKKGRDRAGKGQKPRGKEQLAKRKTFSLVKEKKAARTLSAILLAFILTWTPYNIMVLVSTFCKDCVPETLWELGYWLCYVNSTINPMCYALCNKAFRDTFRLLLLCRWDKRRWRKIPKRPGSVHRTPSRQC

Mus musculus [2] = assay: Antistress activity against isolation-induced aggressive behavior in ICR mouse assessed as duration of attacks to intruder mouse at 3 mg/kg, po measured for 10 mins by resident-intruder test (RVb = 54.5 +/- 6.7 sec); format: functional
Histamine H3 receptor [3] = target: T2, Histamine H3 receptor (Homo sapiens, UniProt Q9Y5N1); assay: Displacement of [3H[N-alpha-methylhistamine form human recombinant histamine H3 receptor expressed in CHO cells after 1 hr by liquid scintillation counting; format: cell-based
Outline: (§1)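 Used CHO cells stably expressing the human H3R for both affinity (pKi) and functional agonist measurements. Each value is the mean ± SEM of n = 3.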

Histamine H1 receptor = Histamine H1 receptor (Homo sapiens, UniProt P35367); assay: Inhibition of histamine H1 receptor
Mus musculus [4] = assay: In-vivo agonist activity at histamine H3 receptor in ddY mouse assessed as N-tele-methylhistamine level per gram of brain at 1 mg/kg, po by gas chromatography (RVb = 315 +/- 20 ng); format: functional, organism-based; design: dose 1 mg/kg
D(3) dopamine receptor = D(3) dopamine receptor (Homo sapiens, UniProt P35462); assay: Inhibition of dopamine D3 receptor
[5] = Oral bioavailability in Wistar rat at 5 mg/kg after 24 hrs by LC-MS/MS analysis; format: ADME, organism-based; settings: in vivo
Outline: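 In rat, an oral dose of 5 mg/kg (n = 2) was used to determine AUC0-inf and bioavailability (%).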

Mus musculus [6] = assay: Antistress activity against isolation-induced aggressive behavior in ICR mouse assessed as duration of attacks to intruder mouse at 30 mg/kg, po measured for 10 mins by resident-intruder test (RVb = 54.5 +/- 6.7 sec); format: functional
Mus musculus [7] = assay: In-vivo agonist activity at histamine H3 receptor in ddY mouse assessed as N-tele-methylhistamine level per gram of brain at 5 mg/kg, po by gas chromatography (RVb = 315 +/- 20 ng); format: functional, organism-based; design: dose 5 mg/kg
[8] = target: T3, 5-hydroxytryptamine receptor 1A (Homo sapiens, UniProt P08908); assay: Inhibition of 5HT1A receptor
T3 sequence (P08908 whole entry): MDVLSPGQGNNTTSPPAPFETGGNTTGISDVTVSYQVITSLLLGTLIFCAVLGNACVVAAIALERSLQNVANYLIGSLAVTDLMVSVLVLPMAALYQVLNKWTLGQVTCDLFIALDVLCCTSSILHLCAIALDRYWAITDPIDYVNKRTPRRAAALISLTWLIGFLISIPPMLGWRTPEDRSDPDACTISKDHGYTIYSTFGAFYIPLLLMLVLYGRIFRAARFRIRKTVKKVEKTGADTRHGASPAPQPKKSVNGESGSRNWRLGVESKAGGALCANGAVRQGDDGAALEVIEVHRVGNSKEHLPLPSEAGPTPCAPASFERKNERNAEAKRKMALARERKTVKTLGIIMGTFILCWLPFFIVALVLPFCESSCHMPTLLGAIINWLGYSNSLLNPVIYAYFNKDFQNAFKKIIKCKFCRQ

Histamine H2 receptor = Histamine H2 receptor (Homo sapiens, UniProt P25021); assay: Inhibition of histamine H2 receptor
Cytochrome P450 2D6 = Cytochrome P450 2D6 (Homo sapiens, UniProt P10635); assay: Inhibition of human CYP2D6 expressed in insect cell microsome after 30 mins by fluorescence assay; format: ADME, microsomes
Cytochrome P450 2C19 = Cytochrome P450 2C19 (Homo sapiens, UniProt P33261); assay: Inhibition of human CYP2C19 expressed in insect cell microsome after 30 mins by fluorescence assay; format: ADME, microsomes
[9] = target: T4, 5-hydroxytryptamine receptor 3A (Homo sapiens, UniProt P46098); assay: Inhibition of 5HT3 receptor
T4 sequence (P46098 whole entry): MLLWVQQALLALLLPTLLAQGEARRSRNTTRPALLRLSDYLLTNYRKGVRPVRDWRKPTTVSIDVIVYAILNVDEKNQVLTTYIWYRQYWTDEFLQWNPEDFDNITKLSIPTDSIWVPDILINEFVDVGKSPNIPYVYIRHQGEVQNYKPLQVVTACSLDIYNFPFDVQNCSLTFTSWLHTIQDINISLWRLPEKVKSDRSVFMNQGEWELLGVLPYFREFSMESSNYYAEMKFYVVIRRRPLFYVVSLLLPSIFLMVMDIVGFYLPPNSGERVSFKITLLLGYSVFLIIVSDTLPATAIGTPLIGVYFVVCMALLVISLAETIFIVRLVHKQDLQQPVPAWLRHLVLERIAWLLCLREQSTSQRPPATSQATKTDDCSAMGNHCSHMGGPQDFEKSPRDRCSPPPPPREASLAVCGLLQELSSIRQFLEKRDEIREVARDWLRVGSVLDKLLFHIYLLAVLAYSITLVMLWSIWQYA

D(1A) dopamine receptor = D(1A) dopamine receptor (Homo sapiens, UniProt P21728); assay: Inhibition of dopamine D1 receptor
[10] = Metabolic stability in rat liver S9 fraction assessed as […] after 60 mins by HPLC analysis; format: ADME, subcellular; settings: s9, 1 h
Outline: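 Rat S9 metabolic activity was expressed as pmol/min/mg protein, reported as mean ± SEM with n = 3.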

Mus musculus [11] = assay: In-vivo agonist activity at histamine H3 receptor in ddY mouse assessed as N-tele-methylhistamine level per gram of brain at 30 mg/kg, po by gas chromatography (RVb = 315 +/- 20 ng); format: functional, organism-based; design: dose 30 mg/kg
[12] = Volume of distribution at steady state in Wistar rat at 2 mg/kg, iv after 6 hrs by LC-MS/MS analysis; format: ADME, organism-based; design: dose 2 mg/kg, route intravenous; settings: in vivo, read-out: Vdss
Outline: (§2)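 Rats received 2 mg/kg iv, with n = 2. Total clearance (L/h/kg), steady-state volume of distribution (L/kg) and half-life (h) were derived.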

Cytochrome P450 1A2 = target: T5, Cytochrome P450 1A2 (Homo sapiens, UniProt P05177); assay: Inhibition of human CYP1A2 expressed in insect cell microsome after 15 mins by fluorescence assay; format: ADME, microsomes
T5 sequence (P05177 whole entry): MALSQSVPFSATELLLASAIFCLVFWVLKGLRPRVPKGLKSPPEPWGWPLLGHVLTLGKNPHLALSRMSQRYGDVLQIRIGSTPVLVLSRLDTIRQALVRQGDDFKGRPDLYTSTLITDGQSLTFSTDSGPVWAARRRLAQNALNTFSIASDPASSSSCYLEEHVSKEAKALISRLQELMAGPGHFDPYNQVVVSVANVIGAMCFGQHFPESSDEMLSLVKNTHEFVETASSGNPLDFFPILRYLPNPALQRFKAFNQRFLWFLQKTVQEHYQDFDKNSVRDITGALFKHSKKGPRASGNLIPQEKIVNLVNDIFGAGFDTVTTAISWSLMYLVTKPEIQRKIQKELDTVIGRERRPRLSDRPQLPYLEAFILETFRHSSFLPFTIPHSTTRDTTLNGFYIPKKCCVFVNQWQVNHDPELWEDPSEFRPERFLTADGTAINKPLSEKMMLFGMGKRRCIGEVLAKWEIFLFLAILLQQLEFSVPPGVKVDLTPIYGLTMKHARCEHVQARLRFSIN

[13] = target: 5-hydroxytryptamine receptor 2A (Homo sapiens, UniProt P28223); assay: Inhibition of 5HT2A receptor
[14] = target: Muscarinic acetylcholine receptor M3 (Homo sapiens, UniProt P20309); assay: Inhibition of muscarinic M3 receptor
[15] = Half life in Wistar rat at 2 mg/kg, iv after 6 hrs by LC-MS/MS analysis; format: ADME, organism-based; design: dose 2 mg/kg, route intravenous; settings: in vivo; outline: as §2
[16] = Inhibition of alpha1 adrenergic receptor
Histamine H3 receptor [17] = target: T2, Histamine H3 receptor; assay: Agonist activity at human recombinant histamine H3 receptor expressed in CHO cells assessed as [35S]GTPgammaS binding at 10 nM after 1 hr by liquid scintillation counting relative to (R)-alpha-methylhistamine; format: functional, cell-based
Outline: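 CHO cells stably expressing human H3R. Agonist response is given as a percent of the response to the reference H3R agonist. Results are mean ± SEM, n = 3.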

[18] = Total clearance in Wistar rat at 2 mg/kg, iv after 6 hrs by LC-MS/MS analysis; format: ADME, organism-based; design: dose 2 mg/kg, route intravenous; settings: in vivo; outline: as §2
[19] = target: Beta-1 adrenergic receptor (Homo sapiens, UniProt P08588); assay: Inhibition of beta-1 adrenergic receptor
[20] = target: Beta-2 adrenergic receptor (Homo sapiens, UniProt P07550); assay: Inhibition of beta2 adrenergic receptor
Histamine H3 receptor [21] = target: T2, Histamine H3 receptor; assay: Agonist activity at human recombinant histamine H3 receptor expressed in CHO cells assessed as [35S]GTPgammaS binding after 1 hr by liquid scintillation counting; format: functional, cell-based; settings: read-out: EC50; outline: as §1
Cytochrome P450 3A4 = Cytochrome P450 3A4 (Homo sapiens, UniProt P08684); assay: Inhibition of human CYP3A4 expressed in insect cell microsome after 30 mins by fluorescence assay; format: ADME, microsomes
Histamine H4 receptor = Histamine H4 receptor (Homo sapiens, UniProt Q9H3N8); assay: Inhibition of human recombinant histamine H4 receptor expressed in CHO cells; format: cell-based
[22] = Ratio of drug level in brain to plasma in Wistar rat at 5 mg/kg, po after 1 hr; format: ADME, organism-based; design: dose 5 mg/kg, route oral; settings: brain and plasma, read-out: BPR
Outline: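 Brain/plasma concentration ratio was determined in rats 1 h after administration, with n = 2.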

D(2) dopamine receptor = D(2) dopamine receptor (Homo sapiens, UniProt P14416); assay: Inhibition of dopamine D2 receptor
Chain of D(2) dopamine receptor (P14416 whole entry): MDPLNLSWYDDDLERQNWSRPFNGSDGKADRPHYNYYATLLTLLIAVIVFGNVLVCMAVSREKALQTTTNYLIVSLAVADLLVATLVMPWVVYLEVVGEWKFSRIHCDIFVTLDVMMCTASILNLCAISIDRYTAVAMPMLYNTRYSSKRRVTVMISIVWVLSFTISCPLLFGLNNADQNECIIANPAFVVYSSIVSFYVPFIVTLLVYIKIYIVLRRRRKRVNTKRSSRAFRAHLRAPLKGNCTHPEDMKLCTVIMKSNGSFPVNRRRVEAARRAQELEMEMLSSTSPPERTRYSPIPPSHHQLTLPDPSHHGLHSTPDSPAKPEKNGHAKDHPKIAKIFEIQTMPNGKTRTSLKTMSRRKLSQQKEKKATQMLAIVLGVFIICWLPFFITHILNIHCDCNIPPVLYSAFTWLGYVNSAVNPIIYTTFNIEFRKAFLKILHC

T2 sequence (Q9Y5N1 whole entry): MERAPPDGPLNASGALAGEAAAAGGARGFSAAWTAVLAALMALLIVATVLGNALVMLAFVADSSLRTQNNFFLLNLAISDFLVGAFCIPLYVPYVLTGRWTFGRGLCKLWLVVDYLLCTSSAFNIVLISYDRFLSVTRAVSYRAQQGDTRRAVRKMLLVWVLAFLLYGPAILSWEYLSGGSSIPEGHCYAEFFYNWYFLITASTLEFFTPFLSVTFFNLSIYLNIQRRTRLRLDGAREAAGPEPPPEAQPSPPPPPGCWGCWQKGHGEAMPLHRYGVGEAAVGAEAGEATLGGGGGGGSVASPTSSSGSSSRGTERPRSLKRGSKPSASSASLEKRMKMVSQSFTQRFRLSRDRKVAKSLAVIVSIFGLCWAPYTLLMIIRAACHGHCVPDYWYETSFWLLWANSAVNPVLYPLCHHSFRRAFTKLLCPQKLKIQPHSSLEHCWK
Chain of D(3) dopamine receptor (P35462 whole entry): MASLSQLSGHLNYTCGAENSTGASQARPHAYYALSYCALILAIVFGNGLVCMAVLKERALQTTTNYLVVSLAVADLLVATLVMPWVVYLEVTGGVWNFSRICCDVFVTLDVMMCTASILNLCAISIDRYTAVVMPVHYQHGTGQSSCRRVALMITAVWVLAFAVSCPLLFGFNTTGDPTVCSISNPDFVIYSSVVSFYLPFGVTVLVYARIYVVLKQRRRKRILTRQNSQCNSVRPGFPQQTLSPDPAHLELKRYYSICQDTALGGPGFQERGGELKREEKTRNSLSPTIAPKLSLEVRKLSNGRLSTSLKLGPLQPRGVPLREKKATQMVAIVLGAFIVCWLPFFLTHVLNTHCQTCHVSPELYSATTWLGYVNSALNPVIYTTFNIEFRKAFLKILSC
Chain of 5-hydroxytryptamine receptor 2A (P28223 whole entry): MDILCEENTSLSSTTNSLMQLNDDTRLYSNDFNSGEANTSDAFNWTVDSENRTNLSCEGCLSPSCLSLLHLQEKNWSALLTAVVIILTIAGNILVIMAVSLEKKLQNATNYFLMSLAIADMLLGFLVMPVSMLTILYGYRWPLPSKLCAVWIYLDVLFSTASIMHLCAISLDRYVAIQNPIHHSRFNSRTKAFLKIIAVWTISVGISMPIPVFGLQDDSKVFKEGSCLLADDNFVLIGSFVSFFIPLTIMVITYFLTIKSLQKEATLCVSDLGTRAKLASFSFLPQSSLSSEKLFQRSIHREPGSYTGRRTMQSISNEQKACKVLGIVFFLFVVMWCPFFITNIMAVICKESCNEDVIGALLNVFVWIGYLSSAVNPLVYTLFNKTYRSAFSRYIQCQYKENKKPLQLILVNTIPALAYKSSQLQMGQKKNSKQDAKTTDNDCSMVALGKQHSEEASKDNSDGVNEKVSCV
Chain of Histamine H1 receptor (P35367 whole entry): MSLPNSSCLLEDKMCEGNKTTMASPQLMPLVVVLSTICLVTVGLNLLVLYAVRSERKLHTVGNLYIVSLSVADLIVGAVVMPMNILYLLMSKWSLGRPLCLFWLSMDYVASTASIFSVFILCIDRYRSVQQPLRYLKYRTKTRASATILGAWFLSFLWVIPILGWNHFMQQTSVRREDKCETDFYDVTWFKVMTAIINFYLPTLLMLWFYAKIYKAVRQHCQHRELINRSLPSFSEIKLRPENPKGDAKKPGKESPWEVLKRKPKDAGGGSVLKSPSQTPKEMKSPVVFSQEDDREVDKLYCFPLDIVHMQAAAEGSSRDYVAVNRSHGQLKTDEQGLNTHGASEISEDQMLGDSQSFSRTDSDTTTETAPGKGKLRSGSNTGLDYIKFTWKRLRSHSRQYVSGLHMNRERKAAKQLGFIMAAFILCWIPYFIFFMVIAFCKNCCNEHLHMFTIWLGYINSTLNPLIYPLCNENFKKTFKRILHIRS
Chain of Cytochrome P450 2D6 (P10635 whole entry): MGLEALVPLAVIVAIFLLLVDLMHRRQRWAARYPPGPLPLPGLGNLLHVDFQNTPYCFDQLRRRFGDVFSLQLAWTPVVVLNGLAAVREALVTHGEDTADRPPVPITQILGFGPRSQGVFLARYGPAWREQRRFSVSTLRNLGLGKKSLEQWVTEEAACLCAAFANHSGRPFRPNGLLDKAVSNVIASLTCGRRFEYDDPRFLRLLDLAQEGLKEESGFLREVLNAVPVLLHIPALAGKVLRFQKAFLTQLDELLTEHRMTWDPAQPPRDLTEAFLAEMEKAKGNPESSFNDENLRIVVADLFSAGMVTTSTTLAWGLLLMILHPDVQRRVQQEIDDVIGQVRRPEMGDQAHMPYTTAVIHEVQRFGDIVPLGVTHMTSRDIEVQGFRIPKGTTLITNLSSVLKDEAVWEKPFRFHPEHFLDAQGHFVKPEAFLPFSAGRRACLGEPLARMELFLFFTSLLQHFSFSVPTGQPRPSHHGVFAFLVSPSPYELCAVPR
Chain of Muscarinic acetylcholine receptor M3 (P20309 whole entry): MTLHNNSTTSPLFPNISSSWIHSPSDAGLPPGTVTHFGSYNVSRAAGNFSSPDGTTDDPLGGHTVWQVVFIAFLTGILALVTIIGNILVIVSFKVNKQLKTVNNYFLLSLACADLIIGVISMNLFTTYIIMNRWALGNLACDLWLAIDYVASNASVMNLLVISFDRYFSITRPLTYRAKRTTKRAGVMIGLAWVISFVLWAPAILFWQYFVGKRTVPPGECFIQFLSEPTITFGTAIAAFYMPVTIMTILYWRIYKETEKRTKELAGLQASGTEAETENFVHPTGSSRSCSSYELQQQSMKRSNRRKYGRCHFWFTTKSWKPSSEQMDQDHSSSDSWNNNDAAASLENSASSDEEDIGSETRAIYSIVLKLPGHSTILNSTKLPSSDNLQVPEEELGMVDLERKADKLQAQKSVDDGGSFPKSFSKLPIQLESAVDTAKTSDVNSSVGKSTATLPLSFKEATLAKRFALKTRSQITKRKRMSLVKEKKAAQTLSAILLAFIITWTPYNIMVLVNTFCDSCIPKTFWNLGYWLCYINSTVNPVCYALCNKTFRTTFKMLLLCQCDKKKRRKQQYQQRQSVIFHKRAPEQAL
Chain of D(1A) dopamine receptor (P21728 whole entry): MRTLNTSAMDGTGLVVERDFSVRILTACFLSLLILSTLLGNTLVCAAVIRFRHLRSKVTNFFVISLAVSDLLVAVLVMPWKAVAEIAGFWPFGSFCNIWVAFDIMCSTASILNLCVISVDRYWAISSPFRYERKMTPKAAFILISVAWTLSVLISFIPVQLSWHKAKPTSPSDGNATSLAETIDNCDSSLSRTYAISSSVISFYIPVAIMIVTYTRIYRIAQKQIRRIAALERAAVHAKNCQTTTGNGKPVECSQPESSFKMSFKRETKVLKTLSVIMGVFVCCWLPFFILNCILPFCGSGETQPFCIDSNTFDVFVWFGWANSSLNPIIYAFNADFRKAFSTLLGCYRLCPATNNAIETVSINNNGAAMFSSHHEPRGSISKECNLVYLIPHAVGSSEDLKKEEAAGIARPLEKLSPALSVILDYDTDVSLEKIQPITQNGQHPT
Chain of Beta-2 adrenergic receptor (P07550 whole entry): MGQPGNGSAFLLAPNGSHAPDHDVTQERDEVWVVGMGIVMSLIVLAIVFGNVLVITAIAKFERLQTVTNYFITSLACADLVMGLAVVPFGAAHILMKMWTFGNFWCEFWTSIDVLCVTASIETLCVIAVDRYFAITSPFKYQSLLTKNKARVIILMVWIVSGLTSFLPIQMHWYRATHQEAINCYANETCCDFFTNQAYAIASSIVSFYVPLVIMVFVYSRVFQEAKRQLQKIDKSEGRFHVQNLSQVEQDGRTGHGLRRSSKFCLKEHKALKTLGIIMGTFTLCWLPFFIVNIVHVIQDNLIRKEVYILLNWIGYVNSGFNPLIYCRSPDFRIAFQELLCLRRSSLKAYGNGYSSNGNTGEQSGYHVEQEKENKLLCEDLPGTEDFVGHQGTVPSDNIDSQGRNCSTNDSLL
Chain of Histamine H2 receptor (P25021 whole entry): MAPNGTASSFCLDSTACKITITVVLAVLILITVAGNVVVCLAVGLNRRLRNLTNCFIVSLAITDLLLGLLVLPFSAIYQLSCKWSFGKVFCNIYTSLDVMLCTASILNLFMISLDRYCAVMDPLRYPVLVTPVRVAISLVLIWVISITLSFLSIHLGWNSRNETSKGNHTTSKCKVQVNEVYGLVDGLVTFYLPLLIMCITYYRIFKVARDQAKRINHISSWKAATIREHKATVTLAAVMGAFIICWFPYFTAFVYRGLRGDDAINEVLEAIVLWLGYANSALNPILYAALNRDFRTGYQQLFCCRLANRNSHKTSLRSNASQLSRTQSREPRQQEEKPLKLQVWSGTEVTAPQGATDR
Chain of Histamine H4 receptor (Q9H3N8 whole entry): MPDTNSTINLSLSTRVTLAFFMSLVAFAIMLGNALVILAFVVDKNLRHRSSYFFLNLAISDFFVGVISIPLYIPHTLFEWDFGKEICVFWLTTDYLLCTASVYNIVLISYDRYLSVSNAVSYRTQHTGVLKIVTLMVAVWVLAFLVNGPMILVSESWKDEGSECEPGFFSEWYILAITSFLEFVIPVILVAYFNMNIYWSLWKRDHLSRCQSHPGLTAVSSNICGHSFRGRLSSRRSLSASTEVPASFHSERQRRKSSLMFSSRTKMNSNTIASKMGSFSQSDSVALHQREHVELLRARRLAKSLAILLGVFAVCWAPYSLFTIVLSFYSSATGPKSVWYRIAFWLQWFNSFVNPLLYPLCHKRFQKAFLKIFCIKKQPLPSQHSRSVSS

CC(C)(C)c1ccc(SCCc2c[nH]cn2)cc1
Ki [1]: > 1000 nM | Time (Mus musculus [2]): 42.9 s | Ki (Histamine H3 receptor [3]): 0.17 nM | Ki (Histamine H1 receptor): > 1000 nM | Nτ-methylhistamine level (Mus musculus [4]): 298 ng/g | Ki (D(3) dopamine receptor): > 1000 nM | bioavailability [5]: 53.5% | Time (Mus musculus [6]): 16.3 s | Nτ-methylhistamine level (Mus musculus [7]): 92 ng/g | Ki [8]: > 1000 nM | Ki (Histamine H2 receptor): > 1000 nM | IC50 (Cytochrome P450 2D6): 680 nM | IC50 (Cytochrome P450 2C19): 8.5 nM | Ki [9]: > 1000 nM | Ki (D(1A) dopamine receptor): > 1000 nM | Stability [10]: 13 pmol/min | Nτ-methylhistamine level (Mus musculus [11]): 96 ng/g | Vd [12]: 3.4 L/kg | IC50 (Cytochrome P450 1A2): 680 nM | Ki [13]: > 1000 nM | Ki [14]: > 1000 nM | half-life [15]: 1 h | Ki [16]: > 1000 nM | Activity (Histamine H3 receptor [17]): 77% | clearance [18]: 46.7 mL/min/kg | Ki [19]: > 1000 nM | Ki [20]: > 1000 nM | EC50 (Histamine H3 receptor [21]): 0.75 nM | IC50 (Cytochrome P450 3A4): 470 nM | Ki (Histamine H4 receptor): 1.1 nM | Kp at 1 h [22]: 6 | Ki (D(2) dopamine receptor): > 1000 nM

Cc1ccc(NCCc2cnc[nH]2)cc1C
Ki (Histamine H3 receptor [3]): 9.9 nM | EC50 (Histamine H3 receptor [21]): 25 nM

CC(C)(C)c1ccc(NCCc2c[nH]cn2)cc1
Activity (Histamine H3 receptor [17]): 70%

N=C(N)SCCc1cnc[nH]1 [IMETIT]
Ki (Histamine H3 receptor [3]): 0.57 nM | EC50 (Histamine H3 receptor [21]): 2.4 nM

N=C(N)SCCc1c[nH]cn1
Nτ-methylhistamine level (Mus musculus [4]): 239 ng/g | Nτ-methylhistamine level (Mus musculus [7]): 133 ng/g | Nτ-methylhistamine level (Mus musculus [11]): 98 ng/g | Activity (Histamine H3 receptor [17]): 91%

Cc1ccc(NCCc2cnc[nH]2)cc1
Ki (Histamine H3 receptor [3]): 14 nM | EC50 (Histamine H3 receptor [21]): 88 nM

c1ncc(CCNc2ccc(C3CCCCC3)cc2)[nH]1
Ki (Histamine H3 receptor [3]): 4.1 nM

CC(C)(C)c1cccc(NCCc2c[nH]cn2)c1
Ki (Histamine H3 receptor [3]): 2.2 nM | Activity (Histamine H3 receptor [17]): 48% | EC50 (Histamine H3 receptor [21]): 4.6 nM

c1ccc(NCCc2c[nH]cn2)cc1
Activity (Histamine H3 receptor [17]): 42%
